Assay results as given in PMC7392083 (Journal of the American Chemical Society, 2020).
Where two headings read alike, the source gives them in different places.

Columns and labels:
[1] = target: T1, human intelectin-1 (hItln-1) (Homo sapiens, UniProt Q8WWA0); assay: ELISA of hItln-1 binding to immobilized BSA-conjugated monosaccharides; details: for Kd by ELISA: BSA-conjugated heptose sugars, single-site binding fit; for binding to hItln-1 by ELISA: saccharide conjugated in multiple copies to BSA and immobilized
Outline: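 Sugar–BSA conjugates were adsorbed in PBS (1.5 μM sugar), 1 h RT, then blocked with 5% BSA in HEPES-T for 2 h. Serially diluted Strep-hItln-1 in HEPES-T + BSA was bound 2 h RT. Detection used anti-Strep-tag HRP (1:10,000, 2 h RT), then TMB quenched with 2 M H2SO4, read at 450 nm. One-site binding fit gave Kd. Mean ± SEM, n = 2 technical replicates.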

[2] = target: T1, human intelectin-1 (hItln-1); assay: Biolayer interferometry; type: binding; details: for ΔΔG relative free energy of binding compared to Galf: column Galf; for ΔΔG relative free energy of binding compared to Glycerol 1-phosphate: column Glycerol 1-phosphate; for ΔΔG relative free energy of binding compared to KDO: column KDO; for ΔΔG relative free energy of binding compared to KO: column KO
hItln-1 = details: cited from earlier work
[3] = ΔΔG = 0.593 (kcal/mol) ln(IC50,row/IC50,column)

T1 sequence (Q8WWA0 19-313): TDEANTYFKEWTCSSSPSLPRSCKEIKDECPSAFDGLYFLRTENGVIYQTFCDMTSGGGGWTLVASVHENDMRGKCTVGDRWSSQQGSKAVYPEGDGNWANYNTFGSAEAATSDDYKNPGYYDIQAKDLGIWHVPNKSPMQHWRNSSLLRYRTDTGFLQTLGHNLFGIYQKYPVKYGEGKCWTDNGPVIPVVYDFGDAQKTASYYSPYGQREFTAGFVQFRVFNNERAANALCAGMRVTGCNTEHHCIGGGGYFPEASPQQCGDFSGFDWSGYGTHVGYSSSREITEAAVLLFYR

OC[C@@H](O)[C@H]1O[C@H](O)[C@@H](O)[C@@H](O)[C@@H]1O [D,D-heptose, D-glycero-α-D-manno-heptose]
Kd by ELISA [1]: could not be determined | binding to hItln-1 by ELISA [1]: no measurable binding | ΔΔG relative free energy of binding compared to Galf [2, 3]: 3.3 kJ/mol | ΔΔG relative free energy of binding compared to Glycerol 1-phosphate [2, 3]: 2.9 kJ/mol | ΔΔG relative free energy of binding compared to KDO [2, 3]: 3.8 kJ/mol | ΔΔG relative free energy of binding compared to KO [2, 3]: 5.44 kJ/mol

OC[C@@H](O)[C@@H]1O[C@@H](O)[C@H](O)[C@H]1O [Galf, β-D-galactofuranose]
binding to hItln-1 by ELISA [1]: bound | ΔΔG relative free energy of binding compared to KDO [2, 3]: 0.42 kJ/mol | ΔΔG relative free energy of binding compared to KO [2, 3]: 2.5 kJ/mol

O=P(O)(O)OC[C@H](O)CO [Glycerol 1-phosphate, D-glycerol 1-phosphate]
ΔΔG relative free energy of binding compared to Galf [2, 3]: 0.42 kJ/mol | ΔΔG relative free energy of binding compared to KDO [2, 3]: 0.84 kJ/mol | ΔΔG relative free energy of binding compared to KO [2, 3]: 2.9 kJ/mol

C=CCO[C@@]1(C(=O)O)O[C@H]([C@H](O)CO)[C@H](O)[C@H](O)[C@@H]1O [KO, prop-2-en-1-yl D-glycero-alpha-D-talo-oct-2-ulopyranosidonic acid]
binding to hItln-1 by ELISA [1]: bound | IC50 [2]: 700 µM | ΔΔG relative free energy of binding compared to Galf [2, 3]: -2.5 kJ/mol

OC[C@H](O)[C@H]1O[C@H](O)[C@@H](O)[C@@H](O)[C@@H]1O [L,D-heptose, L-glycero-α-D-manno-heptose]
Kd by ELISA [1]: could not be determined | binding to hItln-1 by ELISA [1]: no measurable binding | IC50 value higher than that of allyl-KO ([2]; ratio of IC50 values): 80 fold | ΔΔG relative free energy of binding compared to D,D-heptose ([2]; ΔΔG = 0.593 (kcal/mol) ln(IC50,row/IC50,column), column D,D-heptose): 5.02 kJ/mol | ΔΔG relative free energy of binding compared to Galf [2, 3]: 8.37 kJ/mol | ΔΔG relative free energy of binding compared to Glycerol 1-phosphate [2, 3]: 7.95 kJ/mol | ΔΔG relative free energy of binding compared to KDO [2, 3]: 8.37 kJ/mol | ΔΔG relative free energy of binding compared to KO [2, 3]: 10 kJ/mol

CC(=O)N[C@H]1[C@H]([C@H](O)[C@H](O)CO)OC(O)(C(=O)O)C[C@@H]1O (stereo partly shown) [sialic acid, N-acetyl neuraminic acid]
binding to hItln-1 (hItln-1): not a ligand | binding to hItln-1 (hItln-1; listed as N-acetyl neuraminic acid): does not bind
